Values belong to the molecule of their own block, whether it stands above or below them. The source made the active and inactive calls. The rule behind the calls is not given here.
Experiments:
[1] = target: T1, Beta-lactamase OXA-48 (Klebsiella pneumoniae, UniProt Q6XEC0); experiment: Inhibition of native signal containing Klebsiella pneumoniae OXA-48 using nitrocefin substrate pre-incubated for 5 mins before substrate addition
[2] = target: T1, Beta-lactamase OXA-48; experiment: Binding affinity to native signal deficient and TEV cleavage site containing His-tagged Klebsiella pneumoniae OXA-48 expressed in Escherichia coli assessed as dissociation constant by SPR assay
[3] = Inhibition of beta-lactamase VIM-2 (unknown origin)
[4] = target: Beta-lactamase OXA-48 (Klebsiella pneumoniae) (UniProt Q6XEC0); experiment: Inhibition of native signal containing Klebsiella pneumoniae OXA-48 at 1.5 uM using nitrocefin substrate pre-incubated for 5 mins before substrate addition
Method in brief: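 Avibactam dilution series (50 nM–20 µM) was preincubated about 5 min with 100 pM nOXA-48, then started with 25 µM nitrocefin. Buffer was phosphate pH 7.0 with 50 mM NaHCO3 and 0.2 mg/ml BSA, at 25 °C. Competition read-out from initial hydrolysis rates.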

[5] = target: T1, Beta-lactamase OXA-48; experiment: Binding affinity to native signal deficient and TEV cleavage site containing His-tagged Klebsiella pneumoniae OXA-48 expressed in Escherichia coli assessed as dissociation rate constant by SPR assay
Method in brief: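 tOXA-48 (E. coli BL21 Star (DE3) pRARE, His tag removed by TEV, cation-exchange polished) amine-coupled to CM5 chip (~5000 RU, from 25 µg/mL in 10 mM MES pH 5.5). Fragments 2-fold series 118-900 µM (or 1.8-900 µM), double-referenced, steady-state fit. Meropenem 62.5 nM-32 µM, 1:1 kinetic fit.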

[6] = target: Beta-lactamase OXA-48 (Klebsiella pneumoniae) (UniProt Q6XEC0); experiment: Binding affinity to native signal deficient and TEV cleavage site containing His-tagged Klebsiella pneumoniae OXA-48 expressed in Escherichia coli assessed as association rate constant by SPR assay
Method in brief: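 SPR with tOXA-48 amine-coupled to a CM5 chip (~5000 RU, immobilised from 10 mM MES pH 5.5). Meropenem was injected as a 2-fold series, 62.5 nM-32 µM, at 30 µL/min, with 60 s contact and 240 s dissociation. Sensorgrams were double-referenced and fitted to a 1:1 kinetic model.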

[7] = substrate: O=C(Cc1cccs1)N[C@@H]1C(=O)N2C(C(=O)O)=C(/C=C/c3ccc([N+](=O)[O-])cc3[N+](=O)[O-])CS[C@H]12; experiment: Activity of native signal deficient and TEV cleavage site containing His-tagged Klebsiella pneumoniae OXA-48 expressed in Escherichia coli by Michaelis-Menten kinetics assay
Method in brief: (§1)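 His-tag-removed tOXA-48 from E. coli BL21 Star (DE3) pRARE, purified by HisTrap, TEV cleavage and cation exchange. Hydrolysis of nitrocefin (10-300 µM) was read at 482 nm with 1 nM enzyme. Buffer was 100 mM phosphate pH 7.0, 50 mM NaHCO3, 0.2 mg/ml BSA at 25 °C. Enzyme-started; linear-phase rates were fitted to Michaelis-Menten.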

[8] = substrate: O=C(Cc1cccs1)N[C@@H]1C(=O)N2C(C(=O)O)=C(CSc3ccc([N+](=O)[O-])c(C(=O)O)c3)CS[C@H]12; experiment: (§2) Activity of native signal containing Klebsiella pneumoniae OXA-48 by Michaelis-Menten kinetics assay
Method in brief: (§3)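 Steady-state kinetics of nOXA-48 at 25 °C in 100 mM sodium phosphate pH 7.0, 50 mM NaHCO3, 0.2 mg/ml BSA. Substrates were ampicillin, benzylpenicillin, cefepime, CENTA, meropenem, imipenem and nitrocefin, each over its own concentration range, with 100 pM–140 nM enzyme. Reactions were enzyme-started and followed spectrophotometrically. Velocities came from the linear phase, fitted to Michaelis-Menten.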

[9] = substrate: C[C@@H](O)[C@H]1C(=O)N2C(C(=O)O)=C(S[C@@H]3CN[C@H](C(=O)N(C)C)C3)[C@H](C)[C@H]12; experiment: as §2; method in brief: as §3
[10] = substrate: C[C@@H](O)[C@H]1C(=O)N2C(C(=O)O)=C(SCCNC=N)C[C@H]12; experiment: as §2; method in brief: as §3
[11] = substrate: CC1(C)S[C@@H]2[C@H](NC(=O)[C@H](N)c3ccccc3)C(=O)N2[C@H]1C(=O)O; experiment: as §2; method in brief: as §3
[12] = substrate: O=C(Cc1cccs1)N[C@@H]1C(=O)N2C(C(=O)O)=C(/C=C/c3ccc([N+](=O)[O-])cc3[N+](=O)[O-])CS[C@H]12; experiment: as §2; method in brief: as §3
[13] = substrate: CO/N=C(\C(=O)N[C@@H]1C(=O)N2C(C(=O)[O-])=C(C[N+]3(C)CCCC3)CS[C@H]12)c1csc(N)n1; experiment: as §2; method in brief: as §3
[14] = substrate: CC1(C)S[C@@H]2[C@H](NC(=O)Cc3ccccc3)C(=O)N2[C@H]1C(=O)O; experiment: as §2; method in brief: as §3
[15] = substrate: O=C(Cc1cccs1)N[C@@H]1C(=O)N2C(C(=O)O)=C(/C=C/c3ccc([N+](=O)[O-])cc3[N+](=O)[O-])CS[C@H]12; experiment: Activity of native signal deficient and TEV cleavage site containing His-tagged Klebsiella pneumoniae OXA-48 expressed in Escherichia coli assessed as ratio of Kcat to Km by Michaelis-Menten kinetics assay; method in brief: as §1
[16] = substrate: O=C(Cc1cccs1)N[C@@H]1C(=O)N2C(C(=O)O)=C(CSc3ccc([N+](=O)[O-])c(C(=O)O)c3)CS[C@H]12; experiment: (§4) Activity of native signal containing Klebsiella pneumoniae OXA-48 assessed as ratio of Kcat to Km by Michaelis-Menten kinetics assay; method in brief: as §3
[17] = substrate: C[C@@H](O)[C@H]1C(=O)N2C(C(=O)O)=C(S[C@@H]3CN[C@H](C(=O)N(C)C)C3)[C@H](C)[C@H]12; experiment: as §4; method in brief: as §3
[18] = substrate: C[C@@H](O)[C@H]1C(=O)N2C(C(=O)O)=C(SCCNC=N)C[C@H]12; experiment: as §4; method in brief: as §3
[19] = substrate: CC1(C)S[C@@H]2[C@H](NC(=O)[C@H](N)c3ccccc3)C(=O)N2[C@H]1C(=O)O; experiment: as §4; method in brief: as §3
[20] = substrate: O=C(Cc1cccs1)N[C@@H]1C(=O)N2C(C(=O)O)=C(/C=C/c3ccc([N+](=O)[O-])cc3[N+](=O)[O-])CS[C@H]12; experiment: as §4; method in brief: as §3
[21] = substrate: CO/N=C(\C(=O)N[C@@H]1C(=O)N2C(C(=O)[O-])=C(C[N+]3(C)CCCC3)CS[C@H]12)c1csc(N)n1; experiment: as §4; method in brief: as §3
[22] = substrate: CC1(C)S[C@@H]2[C@H](NC(=O)Cc3ccccc3)C(=O)N2[C@H]1C(=O)O; experiment: as §4; method in brief: as §3

Molecule: O=C(O)CSc1ccnc2cc(Cl)ccc12
IC50 [1]: 220 µM

Molecule: O=C(O)c1ccc2ccncc2c1
IC50 [1]: 2200 µM
Kd [2]: 1180 µM

Molecule: O=C(O)c1cccc(-c2nccs2)c1
IC50 [1]: 250 µM
Kd [2]: 310 µM

Molecule: O=C(O)c1ccc2[nH]ccc2c1
IC50 [1]: 1390 µM
Kd [2]: 1380 µM

Molecule: c1ccc(-c2ccncc2)cc1
IC50 [1]: > 2000 µM
Kd [2]: > 1000 µM

Molecule: O=C(O)CCCc1c[nH]c2ccccc12
IC50 [1]: 480 µM
Kd [2]: 430 µM

Molecule: Nc1cccnc1-c1cccc(C(=O)O)c1
IC50 [1]: 180 µM
Kd [2]: 330 µM

Molecule: O=C(O)c1cc(-c2ccncc2)cc(-c2ccncc2)c1
inhibition [3]: Active
IC50 [1]: 18 µM
Kd [2]: 50 µM

Molecule: O=C(O)c1cccc(-c2ccccc2)c1
IC50 [1]: 260 µM
Kd [2]: 370 µM

Molecule: Cc1cc2ccc(C(=O)O)cc2cn1
IC50 [1]: 1020 µM
Kd [2]: 700 µM

Molecule: O=C(O)c1cccc(-c2ccncc2)c1
IC50 [1]: 250 µM
Kd [2]: 280 µM

IC50 [1]: > 2000 µM
Kd [2]: > 1000 µM
Molecule: O=C(O)c1ccccn1 [2-PICOLINIC ACID]

IC50 [1]: > 2000 µM
Kd [2]: > 1000 µM
Molecule: CC(=O)c1cccc(-c2ccncc2)c1

inhibition [4]: 50%
Molecule: NC(=O)[C@@H]1CC[C@@H]2CN1C(=O)N2OS(=O)(=O)O

Molecule: O=C(O)c1cccc(-c2cccnc2)c1
IC50 [1]: 240 µM
Kd [2]: 280 µM

Molecule: C[C@@H](O)[C@H]1C(=O)N2C(C(=O)O)=C(S[C@@H]3CN[C@H](C(=O)N(C)C)C3)[C@H](C)[C@H]12 [MEROPENEM]
koff [5]: 0.3463 s⁻¹
Kd [2]: 0.85 µM
Ka [6]: 4 ×10⁴ /M/s

Molecule: O=C(O)c1cccc(C#Cc2ccccc2)c1
IC50 [1]: 480 µM

Molecule: O=C(O)c1ccc(Oc2ccccc2)cc1
IC50 [1]: 870 µM
Kd [2]: 660 µM

B1: Beta-lactamase OXA-48 (Klebsiella pneumoniae), Q6XEC0 (protein)
chain: MRVLALSAVFLVASIIGMPAVAKEWQENKSWNAHFTEHKSQGVVVLWNENKQQGFTNNLKRANQAFLPASTFKIPNSLIALDLGVVKDEHQVFKWDGQTRDIATWNRDHNLITAMKYSVVPVYQEFARQIGEARMSKMLHAFDYGNEDISGNVDSFWLDGGIRISATEQISFLRKLYHNKLHVSERSQRIVKQAMLTEANGDYIIRAKTGYSTRIEPKIGWWVGWVELDDNVWFFAMNMDMPTSDGLGLRQAITKEVLKQEKIIP
Km [7]: 150 µM
kcat [7]: 2300 s⁻¹
Km [8]: 24 µM
kcat [8]: 0.66 s⁻¹
Km [9]: 1 µM
kcat [9]: 0.098 s⁻¹
Km [10]: 7.9 µM
kcat [10]: 4.5 s⁻¹
Km [11]: 150 µM
kcat [11]: 560 s⁻¹
Km [12]: 90 µM
kcat [12]: 1500 s⁻¹
Km [13]: 300 µM
kcat [13]: 9 s⁻¹
Km [14]: 700 µM
kcat [14]: 8000 s⁻¹
kcat/Km [15]: 1.5 ×10⁷ /M/s
kcat/Km [16]: 2.8 ×10⁴ /M/s
kcat/Km [17]: 9.8 ×10⁴ /M/s
kcat/Km [18]: 5.7 ×10⁵ /M/s
kcat/Km [19]: 3.7 ×10⁶ /M/s
kcat/Km [20]: 1.7 ×10⁷ /M/s
kcat/Km [21]: 3 ×10⁴ /M/s
kcat/Km [22]: 1.1 ×10⁷ /M/s

— ChEMBL document CHEMBL3860021, “Screening and Design of Inhibitor Scaffolds for the Antibiotic Resistance Oxacillinase-48 (OXA-48) through Surface Plasmon Resonance Screening” (J Med Chem, 2016)
